Assays:
[1] = target: Estrogen receptor (Bos taurus) (UniProt Q9XSB5+P49884); assay: Relative binding affinity for calf uterine estrogen receptor is the ratio of molar concentrations of 17-beta-estradiol and compound required to decrease amount of bound [3H]-E2 by 50% X 100.; format: protein assay
Outline: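 Calf uterine cytosol incubated with [3H]estradiol and competitor at 4 °C for 16 h. Free ligand removed with dextran-coated charcoal, then centrifuged and a supernatant aliquot counted. Six competitor concentrations chosen to span 50% competition on a semilog plot. Molar concentrations of unlabeled estradiol and test compound giving 50% reduction in binding were read from the plot.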

[2] = target: T1, Estrogen receptor (Mus musculus) (UniProt O08537+P19785); assay: Anti-estrogenic activity in mouse uterotrophic assay at 0 ug; format: functional; parameters: unit not given here
T1 sequence (O08537 whole entry, looked up): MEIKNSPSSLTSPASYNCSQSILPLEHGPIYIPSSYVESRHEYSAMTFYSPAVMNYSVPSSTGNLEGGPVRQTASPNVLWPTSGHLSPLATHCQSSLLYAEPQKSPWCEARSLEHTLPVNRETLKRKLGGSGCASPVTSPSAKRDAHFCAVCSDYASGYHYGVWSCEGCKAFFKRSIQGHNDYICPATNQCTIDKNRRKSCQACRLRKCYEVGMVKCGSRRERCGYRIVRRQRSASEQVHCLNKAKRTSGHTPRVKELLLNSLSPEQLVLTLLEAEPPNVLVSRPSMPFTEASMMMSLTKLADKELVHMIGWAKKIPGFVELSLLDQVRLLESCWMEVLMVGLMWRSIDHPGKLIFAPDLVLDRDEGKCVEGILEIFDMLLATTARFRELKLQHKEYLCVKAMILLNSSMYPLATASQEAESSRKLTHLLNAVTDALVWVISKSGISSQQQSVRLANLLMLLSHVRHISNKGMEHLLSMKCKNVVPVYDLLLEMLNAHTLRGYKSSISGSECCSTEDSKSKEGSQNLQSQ
T1 sequence (P19785 whole entry, looked up): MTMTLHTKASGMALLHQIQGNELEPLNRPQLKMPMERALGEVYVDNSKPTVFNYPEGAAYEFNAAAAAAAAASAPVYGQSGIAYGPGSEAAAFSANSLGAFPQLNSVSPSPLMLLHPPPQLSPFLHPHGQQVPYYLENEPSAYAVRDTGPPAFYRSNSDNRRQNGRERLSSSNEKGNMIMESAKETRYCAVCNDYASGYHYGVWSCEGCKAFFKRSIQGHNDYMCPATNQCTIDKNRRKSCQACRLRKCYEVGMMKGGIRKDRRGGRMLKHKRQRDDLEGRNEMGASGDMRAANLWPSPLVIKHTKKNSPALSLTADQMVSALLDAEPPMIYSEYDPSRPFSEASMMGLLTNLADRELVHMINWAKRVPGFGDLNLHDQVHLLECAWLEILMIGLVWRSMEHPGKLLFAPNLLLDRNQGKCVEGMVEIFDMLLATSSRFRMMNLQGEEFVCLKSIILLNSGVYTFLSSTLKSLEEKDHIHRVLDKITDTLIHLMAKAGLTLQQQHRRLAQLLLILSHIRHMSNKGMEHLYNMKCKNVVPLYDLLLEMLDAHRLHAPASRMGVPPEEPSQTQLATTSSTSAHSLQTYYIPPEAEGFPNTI
Outline: (§1)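 Immature female NMRI mice, 20 days old (14.5 ± 1.2 g), randomized into groups of 10. Test compound in olive oil (0.1 mL) given subcutaneously daily for 3 days alongside estrone stimulation. Uteri removed 24 h after last injection, fixed in Bouin's solution, washed, dried and weighed. Readout is inhibition of estrone-stimulated uterine growth.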

[3] = target: T1, Estrogen receptor (Mus musculus); assay: Anti-estrogenic activity in mouse uterotrophic assay at 1 ug; format: functional; parameters: unit not given here; outline: as §1
[4] = target: T1, Estrogen receptor (Mus musculus); assay: Anti-estrogenic activity in mouse uterotrophic assay at 10 ug; format: functional; parameters: unit not given here; outline: as §1
[5] = target: T1, Estrogen receptor (Mus musculus); assay: Anti-estrogenic activity in mouse uterotrophic assay at 100 ug; format: functional; parameters: unit not given here; outline: as §1
[6] = target: T1, Estrogen receptor (Mus musculus); assay: Estrogenic activity in mouse uterotrophic assay at 0 ug; format: functional; parameters: unit not given here
Outline: (§2)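 Uterotrophic test in 20-day-old immature female NMRI mice (14.5 ± 1.2 g), 10 per group. Daily s.c. injections of compound in 0.1 mL olive oil for 3 days. Uteri excised 24 h after final dose, Bouin-fixed, washed, dried and weighed to measure stimulation of uterine growth.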

[7] = target: T1, Estrogen receptor (Mus musculus); assay: Estrogenic activity in mouse uterotrophic assay at 10 ug; format: functional; parameters: unit not given here; outline: as §2
[8] = target: T1, Estrogen receptor (Mus musculus); assay: Estrogenic activity in mouse uterotrophic assay at 100 ug; format: functional; parameters: unit not given here; outline: as §2
[9] = target: T1, Estrogen receptor (Mus musculus); assay: Estrogenic activity in mouse uterotrophic assay at 1000 ug; format: functional; parameters: unit not given here; outline: as §2
[10] = target: T1, Estrogen receptor (Mus musculus); assay: Anti-estrogenic activity as inhibition of estrone-stimulated uterine growth in mice at 1 mg/kg; format: functional, organism-based; parameters: dose 1 mg/kg; outline: as §1
[11] = target: T1, Estrogen receptor (Mus musculus); assay: Estrogenic activity in mouse uterotrophic assay at 1 ug; format: functional; outline: as §2
[12] = target: T1, Estrogen receptor (Mus musculus); assay: Anti-estrogenic activity as inhibition of estrone-stimulated uterine growth in mice at 10 mg/kg; format: functional, organism-based; parameters: dose 10 mg/kg; outline: as §1
[13] = target: T1, Estrogen receptor (Mus musculus); assay: Estrogenic activity in mouse uterotrophic assay at 0.1 ug; format: functional; outline: as §2
[14] = target: T1, Estrogen receptor (Mus musculus); assay: Anti-estrogenic activity in mouse uterotrophic assay at 2.5 ug; format: functional; outline: as §1
[15] = target: T1, Estrogen receptor (Mus musculus); assay: Anti-estrogenic activity in mouse uterotrophic assay at 25 ug; format: functional; outline: as §1
[16] = target: T1, Estrogen receptor (Mus musculus); assay: Anti-estrogenic activity in mouse uterotrophic assay at 5 ug; format: functional; outline: as §1
[17] = target: T1, Estrogen receptor (Mus musculus); assay: Anti-estrogenic activity in mouse uterotrophic assay at 50 ug; format: functional; outline: as §1
[18] = target: T1, Estrogen receptor (Mus musculus); assay: Anti-estrogenic activity in mouse uterotrophic assay at 500 ug; format: functional; outline: as §1
[19] = target: T1, Estrogen receptor (Mus musculus); assay: Estrogenic activity in mouse uterotrophic assay at 8 ug; format: functional; outline: as §2
[20] = target: T1, Estrogen receptor (Mus musculus); assay: Estrogenic activity in mouse uterotrophic assay at 80 ug; format: functional; outline: as §2
[21] = target: T1, Estrogen receptor (Mus musculus); assay: Estrogenic activity in mouse uterotrophic assay at 0.8 ug; format: functional; outline: as §2
[22] = target: T1, Estrogen receptor (Mus musculus); assay: Estrogenic activity in mouse uterotrophic assay at 24 ug; format: functional; outline: as §2
[23] = target: T1, Estrogen receptor (Mus musculus); assay: Anti-estrogenic activity as inhibition of estrone-stimulated uterine growth in mice at 2.5 mg/kg; format: functional, organism-based; parameters: dose 2.5 mg/kg; outline: as §1
[24] = target: T1, Estrogen receptor (Mus musculus); assay: Estrogenic activity as uterotrophic effect in mice at 800 ug dose; format: functional; outline: as §2
[25] = target: T1, Estrogen receptor (Mus musculus); assay: Estrogenic activity in mouse uterotrophic assay at 0.5 ug; format: functional; outline: as §2
[26] = target: T1, Estrogen receptor (Mus musculus); assay: Estrogenic activity in mouse uterotrophic assay at 5 ug; format: functional; outline: as §2
[27] = target: T1, Estrogen receptor (Mus musculus); assay: Estrogenic activity in mouse uterotrophic assay at 50 ug; format: functional; outline: as §2
[28] = target: T1, Estrogen receptor (Mus musculus); assay: Anti-estrogenic activity as inhibition of estrone-stimulated uterine growth in mice at 100 mg/kg; format: functional, organism-based; parameters: dose 100 mg/kg; outline: as §1

CCOCc1cc(C(CC)C(CC)c2ccc(O)c(COCC)c2)ccc1O (stereo not drawn)
RBA [1]: 0.18

CCC(c1ccc(N)c(O)c1)C(CC)c1ccc(N)c(O)c1 (stereo not drawn)
RBA [1]: 0.52 | Activity [2]: 14.8 | Activity [3]: 33 | Activity [4]: 41.7 | Activity [5]: 42.3 | Activity [6]: 13.9 | Activity [7]: 19.9 | Activity [8]: 19.5 | Activity [9]: 36.6 | inhibition [10]: 29%

CCc1ccc(C(CC)C(CC)c2ccc(CC)c(O)c2)cc1O (stereo not drawn)
RBA [1]: 0.04

CCC(c1ccc(O)c(N)c1)C(CC)c1ccc(O)c(N)c1 (stereo not drawn)
RBA [1]: 5.6

CC[C@H](c1ccc(O)cc1)[C@@H](CC)c1ccc(O)cc1
RBA [1]: 27

CCC(c1ccc(O)cc1O)C(CC)c1ccc(O)cc1O (stereo not drawn)
RBA [1]: 32

CCC(c1ccc(O)cc1Cl)C(CC)c1ccc(O)cc1Cl (stereo not drawn)
RBA [1]: 2.2

CCC(c1ccc(O)c(C)c1)C(CC)c1ccc(O)c(C)c1 (stereo not drawn)
RBA [1]: 8.1

CCC(c1ccc(N(C)C)c(O)c1)C(CC)c1ccc(N(C)C)c(O)c1 (stereo not drawn)
RBA [1]: < 0.01

CCC(c1ccc(O)c(N(C)C)c1)C(CC)c1ccc(O)c(N(C)C)c1 (stereo not drawn)
RBA [1]: < 0.01

CCOCc1ccc(C(CC)C(CC)c2ccc(COCC)c(O)c2)cc1O (stereo not drawn)
RBA [1]: < 0.01

CCC(c1ccc(C(C)=O)c(O)c1)C(CC)c1ccc(C(C)=O)c(O)c1 (stereo not drawn)
RBA [1]: < 0.01

CCC(c1ccc(O)c([N+](=O)[O-])c1)C(CC)c1ccc(O)c([N+](=O)[O-])c1 (stereo not drawn)
RBA [1]: 0.14

CCC(c1ccc(I)c(O)c1)C(CC)c1ccc(I)c(O)c1 (stereo not drawn)
RBA [1]: < 0.01

CCC(c1ccc(C)c(O)c1)C(CC)c1ccc(C)c(O)c1 (stereo not drawn)
RBA [1]: 0.73 | Activity [2]: 14.8 | Activity [3]: 34.3 | Activity [4]: 39.6 | Activity [5]: 41.8 | Activity [6]: 13.9 | Activity [11]: 21.7 | Activity [7]: 45 | Activity [8]: 46.2 | Activity [9]: 43.5 | inhibition [12]: 3% | inhibition [10]: 24% | Activity [13]: 14.3

CCC(c1cccc(O)c1)C(CC)c1cccc(O)c1 (stereo not drawn)
RBA [1]: 10 | Activity [2]: 12.5 | Activity [14]: 29.5 | Activity [15]: 28.1 | Activity [16]: 23.5 | Activity [17]: 28.3 | Activity [18]: 30.9 | Activity [19]: 14.4 | Activity [20]: 30.5 | Activity [6]: 10.7 | Activity [21]: 11.8 | Activity [22]: 18.5 | inhibition [23]: 27% | Weight (mg/g) [24]: 30.8%

CCC(c1cc(O)ccc1C)C(CC)c1cc(O)ccc1C (stereo not drawn)
RBA [1]: 15 | Activity [2]: 13.7 | Activity [3]: 27.2 | Activity [4]: 25.4 | Activity [5]: 31 | Activity [6]: 13.7 | Activity [25]: 13.3 | Activity [7]: 37.5 | Activity [8]: 52.1 | Activity [9]: 50.5 | Activity [26]: 19.8 | Activity [27]: 41.9 | inhibition [28]: 22% | inhibition [12]: 47% | inhibition [10]: 39%

CCC(c1cc(O)cc(O)c1)C(CC)c1cc(O)cc(O)c1 (stereo not drawn)
RBA [1]: 0.01

CCC(c1ccc(CN(C)C)c(O)c1)C(CC)c1ccc(CN(C)C)c(O)c1 (stereo not drawn)
RBA [1]: < 0.01

CCC(c1ccc(O)c(I)c1)C(CC)c1ccc(O)c(I)c1 (stereo not drawn)
RBA [1]: 0.17

— ChEMBL document CHEMBL1122644, “Ring-substituted 1,2-dialkylated 1,2-bis(hydroxyphenyl)ethanes. 2. Synthesis and estrogen receptor binding affinity of 4,4'-, 5,5'-, and 6,6'-disubstituted metahexestrols” (J Med Chem, 1984)
